In ChEMBL document CHEMBL5543129, “Peptide Inhibitor Targeting the Extraterminal Domain in BRD4 Potently Suppresses Breast Cancer Both In Vitro and In Vivo” (J Med Chem, 2024) one finds fold change (FC) and EC50 data, which are given here for two compounds.

Square brackets hold non-standard residues; d marks the D form. Peptide text beside a SMILES is read from it. Hyp = O=C(O)[C@@H]1C[C@@H](O)CN1; Ahx = NCCCCCC(=O)O

The target of experiment [1] is T1, von Hippel-Lindau disease tumor suppressor/Bifunctional arginine demethylase and lysyl-hydroxylase JMJD6 (Homo sapiens) (UniProt P40337+Q6NYC1). Kind of experiment: Protac activity at VHL/JMJD6 in human MCF7 cells assessed as degradation by measuring fold change in remaining JMJD6 level at 5 uM incubated for 24 hrs by immunoblotting analysis (reference value: […]). The class given is cell-based. In general terms: A western blot detects proteins with antibodies after separation by electrophoresis.

Experiment [2] has as its target T2, von Hippel-Lindau disease tumor suppressor/Bromodomain-containing protein 4 (Homo sapiens) (UniProt O60885+P40337). Kind of experiment: PROTAC activity at VHL/BDR4 ET domain in human MCF7 cells assessed as degradation by measuring fold change in remaining BRD4 level at 10 uM incubated for 6 hrs by immunoblotting analysis (reference value: […]). The format is cell-based.

Experiment [3] deals with T1, von Hippel-Lindau disease tumor suppressor/Bifunctional arginine demethylase and lysyl-hydroxylase JMJD6 (Homo sapiens). Kind of experiment: Protac activity at VHL/JMJD6 in human MCF7 cells assessed as degradation by measuring fold change in remaining JMJD6 level at 10 uM incubated for 6 hrs by immunoblotting analysis (reference value: […]). The class given is cell-based.

Experiment [4] shares this target. Kind of experiment: Protac activity at VHL/JMJD6 in human MCF7 cells assessed as degradation by measuring fold change in remaining JMJD6 level at 10 uM incubated for 12 hrs by immunoblotting analysis (reference value: […]). The class given is cell-based.
The target of experiment [5] is T2, von Hippel-Lindau disease tumor suppressor/Bromodomain-containing protein 4 (Homo sapiens). Kind of experiment: PROTAC activity at VHL/BDR4 ET domain in human MCF7 cells assessed as degradation by measuring fold change in remaining BRD4 level at 10 uM incubated for 24 hrs in presence of MG132 by immunoblotting analysis (reference value: […]). The format is cell-based.

Experiment [6] addresses T1, von Hippel-Lindau disease tumor suppressor/Bifunctional arginine demethylase and lysyl-hydroxylase JMJD6 (Homo sapiens). Kind of experiment: Protac activity at VHL/JMJD6 in human MCF7 cells assessed as degradation by measuring fold change in remaining JMJD6 level at 10 uM incubated for 24 hrs in presence of MG132 by immunoblotting analysis (reference value: […]). The format is cell-based.

In experiment [7] the target is T2, von Hippel-Lindau disease tumor suppressor/Bromodomain-containing protein 4 (Homo sapiens). As to the kind of experiment: PROTAC activity at VHL/BDR4 ET domain in human MCF7 cells assessed as degradation by measuring fold change in remaining BRD4 level at 10 uM incubated for 24 hrs in presence of TAT-PiET by immunoblotting analysis relative to TAT/TAT-PROTAC. The format is cell-based. An outline of the steps:
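MCF7 cells are treated with PROTAC peptide (dose series, or 10 μM over a time course, or 10 μM with or without MG132 10 μM) for up to 24 h. Comparators are TAT, TAT-PiET, or TAT-PROTAC at 10 μM. BRD4 is measured by immunoblot, normalised to β-actin; three repeats.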

Experiment [8] has as its target T1, von Hippel-Lindau disease tumor suppressor/Bifunctional arginine demethylase and lysyl-hydroxylase JMJD6 (Homo sapiens). As to the kind of experiment: PROTAC activity at VHL/JMJD6 in human MCF7 cells assessed as degradation by measuring fold change in remaining JMJD6 level at 10 uM incubated for 24 hrs in presence of TAT-PiET by immunoblotting analysis relative to TAT/TAT-PROTAC. The format is cell-based. An outline of the steps:
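MCF7 cells were left untreated or given TAT, TAT-PROTAC, TAT-PiET or the PROTAC peptide (each 10 μM) for 24 h. Lysates were immunoblotted with β-actin for loading. Three repeats, quantified in the Supporting Table.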

The target in experiment [9] is T2, von Hippel-Lindau disease tumor suppressor/Bromodomain-containing protein 4 (Homo sapiens). As to the kind of experiment: PROTAC activity at VHL/His-tagged BDR4 ET domain (601 to 683 residues) (unknown origin) transfected in MCF7 cells assessed as degradation by measuring fold change in remaining BRD4 level at 5 uM incubated for 24 hrs by immunoblotting analysis (reference value: […]). The class given is cell-based.

The target is the same in experiment [10]. Kind of experiment: PROTAC activity at VHL/His-tagged BDR4 ET domain (601 to 683 residues) (unknown origin) transfected in MCF7 cells assessed as degradation by measuring fold change in remaining BRD4 level at 20 uM incubated for 24 hrs by immunoblotting analysis (reference value: […]). The format is cell-based.
Experiment [11] has the same target. As to the kind of experiment: PROTAC activity at VHL/His-tagged BDR4 ET domain (1 to 470 residues) (unknown origin) transfected in MCF7 cells assessed as degradation by measuring fold change in remaining BRD4 level at 5 uM incubated for 24 hrs by immunoblotting analysis (reference value: […]). The class given is cell-based.
Experiment [12] has the same target. Kind of experiment: PROTAC activity at VHL/His-tagged BDR4 ET domain (1 to 470 residues) (unknown origin) transfected in MCF7 cells assessed as degradation by measuring fold change in remaining BRD4 level at 20 uM incubated for 24 hrs by immunoblotting analysis (reference value: […]). The format is cell-based.
For experiment [13] the target is unchanged. As to the kind of experiment: PROTAC activity at VHL/His-tagged BDR4 ET domain (1 to 470 residues) (unknown origin) transfected in MCF7 cells assessed as degradation by measuring fold change in remaining BRD4 level at 10 uM incubated for 12 hrs by immunoblotting analysis (reference value: […]). The format is cell-based.
The target is the same in experiment [14]. Kind of experiment: PROTAC activity at VHL/His-tagged BDR4 ET domain (471 to 730 residues) (unknown origin) transfected in MCF7 cells assessed as degradation by measuring fold change in remaining BRD4 level at 5 uM incubated for 24 hrs by immunoblotting analysis (reference value: […]). The class given is cell-based.
For experiment [15] the target is unchanged. As to the kind of experiment: PROTAC activity at VHL/His-tagged BDR4 […] (unknown origin) transfected in MCF7 cells assessed as degradation by measuring fold change in remaining BRD4 level at 10 uM incubated for 24 hrs by immunoblotting analysis (reference value: […]). The format is cell-based.
For experiment [16] the target is unchanged. As to the kind of experiment: PROTAC activity at VHL/His-tagged BDR4 […] (unknown origin) transfected in MCF7 cells assessed as degradation by measuring fold change in remaining BRD4 level at 20 uM incubated for 24 hrs by immunoblotting analysis (reference value: […]). The class given is cell-based.
Experiment [17] shares this target. Kind of experiment: PROTAC activity at VHL/His-tagged BDR4 ET domain (1047 to 1362 residues) (unknown origin) transfected in MCF7 cells assessed as degradation by measuring fold change in remaining BRD4 level at 10 uM incubated for 24 hrs by immunoblotting analysis (reference value: […]). The format is cell-based.
Experiment [18] shares this target. As to the kind of experiment: PROTAC activity at VHL/His-tagged BDR4 ET domain (1047 to 1362 residues) (unknown origin) transfected in MCF7 cells assessed as degradation by measuring fold change in remaining BRD4 level at 20 uM incubated for 24 hrs by immunoblotting analysis (reference value: […]). The class given is cell-based.
Another experiment relates to MCF7. Kind of experiment: Cytotoxicity against human MCF7 cells incubated for 1 week by CellTiter 96 Aqueous One Solution based assay. The class given is functional, cell-based. As to conditions: MCF7, 168 h. An outline of the steps:
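Cells (2 × 10^3/well, DMEM + 10% FBS, 37 °C, 5% CO2) treated with a concentration gradient of peptide for 1 week. MTS reagent added for 1 h, absorbance read at 490 nm, EC50 derived.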

Another experiment relates to MDA-MB-231. Kind of experiment: Cytotoxicity against human MDA-MB-231 cells incubated for 1 week by CellTiter 96 Aqueous One Solution based assay. The format is functional, cell-based. As to conditions: MDA-MB-231, 168 h. An outline of the steps:
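Cells grown in RPMI-1640 (T47D, BT549) or DMEM (MDA-MB-231) with 10% FBS, 37 °C, 5% CO2. Seeded 2 × 10^3/well, exposed to a gradient concentration of peptide for 1 week. MTS-type reagent added 20 μL per 100 μL medium, 1 h at 37 °C, absorbance read at 490 nm. EC50 derived from the concentration–response curve.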

For `CC[C@H](C)[C@H](NC(=O)[C@H](Cc1ccc(O)cc1)NC(=O)[C@@H]1C[C@@H](O)CN1C(=O)[C@H](C)NC(=O)[C@@H](NC(=O)CCCCCNC(=O)[C@H](CCC(=O)O)NC(=O)CNC(=O)[C@H](CS)NC(=O)[C@H](CCCCN)NC(=O)[C@H](Cc1ccccc1)NC(=O)[C@H](CCCCN)NC(=O)[C@H](CCC(N)=O)NC(=O)[C@H](CC(N)=O)NC(=O)[C@H](CCCNC(=N)N)NC(=O)[C@H](CCCNC(=N)N)NC(=O)[C@H](CCCNC(=N)N)NC(=O)[C@H](CCCNC(=N)N)NC(=O)[C@H](CCC(N)=O)NC(=O)[C@H](CCCNC(=N)N)NC(=O)[C@H](CCCNC(=N)N)NC(=O)[C@H](CCCCN)NC(=O)[C@H](CCCCN)NC(=O)[C@H](CCCNC(=N)N)NC(=O)CNC(=O)[C@@H](N)Cc1ccc(O)cc1)[C@@H](C)CC)C(=O)O` (H-YGRKKRRQRRRRNQKFKCGE[Ahx]IA[Hyp]YI-OH), the fold change (FC) in experiment [1] was found to be 0.77; in experiment [2] it was 0.72; in experiment [3] it was 0.89; in experiment [4], 0.85; in [5] it was 0.96; in experiment [6], 0.88. The fold change (FC) stood at 0.84 in [7]; 0.84 in experiment [8]; 0.72 in experiment [9]; 0.37 in experiment [10]; 1.09 in experiment [11]; 1.06 in experiment [12]. Also, the fold change (FC) came to 1.11 in experiment [13]; 0.8 in experiment [14]; 0.91 in [15]; 1.4 in experiment [16]; 1 in experiment [17]; 1.05 in experiment [18].

By EC50 is commonly meant the concentration needed to bring the measured effect to its halfway point. With H-YGRKKRRQRRRRNQKFKCGE-OH, the EC50 stood at 8.13 µM in the experiment on MCF7 and 4.68 µM with MDA-MB-231.
